Experimental data taken from article PMC5651194 (Cellular signalling, 2017).

Key:
Human PDE4B2 = Human PDE4B2 (Homo sapiens, UniProt Q07343); assay: In vitro PDE assay; format: biochemical
[1] = system: S. pombe strain that expresses Git2 adenylyl cyclase and human PDE4B2; assay: Stationary phase viability of yeast; format: cell-based; details: 10μM BC54, three days in stationary phase
Summary of the method: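 S. pombe CHP1346 (git2+ cgs2-2) transformants expressing PDE4B2 or no PDE, plus CHP1207 (git2Δ cgs2-2) with PDE4B2. Grown to stationary phase for three days in EMM-leucine ± 10μM test compound. Diluted 100-fold in YES, then four 10-fold serial dilutions. Spotted onto YES, grown at 30°C and photographed.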

human PDE5A1 = human PDE5A1 (Homo sapiens, UniProt O76074); assay: In vitro PDE assay; format: biochemical
Summary of the method: (§1)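 Recombinant PDE (human PDE1C, PDE3B, PDE5A1, PDE8A, PDE9A2, PDE10A1, PDE11A4; rat PDE2A) incubated with radiolabelled cyclic nucleotide substrate. Stopped in linear phase with 0.2 M ZnSO4, hydrolysis ≤~50%. 5′-nucleotide precipitated with 0.25 N Ba(OH)2 and spun down for 15 min. Supernatant radioactivity measured by scintillation counting.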

[2] = target: mutant PDE4B2^T407A catalytic domain (Homo sapiens, UniProt Q07343, T579A); assay: In vitro enzyme assay, catalytic domain purified from E. coli; format: biochemical
Sequence of mutant PDE4B2^T407A catalytic domain (Q07343 324-659 T579A): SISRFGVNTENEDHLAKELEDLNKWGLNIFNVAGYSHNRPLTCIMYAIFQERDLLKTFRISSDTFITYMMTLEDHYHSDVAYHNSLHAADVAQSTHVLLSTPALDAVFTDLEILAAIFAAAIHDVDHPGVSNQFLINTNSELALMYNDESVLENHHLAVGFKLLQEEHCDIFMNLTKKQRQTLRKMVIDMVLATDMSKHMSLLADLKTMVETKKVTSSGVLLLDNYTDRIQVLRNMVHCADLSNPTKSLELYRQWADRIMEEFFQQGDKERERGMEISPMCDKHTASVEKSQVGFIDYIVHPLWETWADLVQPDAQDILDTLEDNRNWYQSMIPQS

human PDE10A1 = human PDE10A1 (Homo sapiens, UniProt Q9Y233); assay: In vitro PDE assay; format: biochemical
Summary of the method: as §1

PDE7B [3] = target: PDE7B (Homo sapiens, UniProt Q9NP56); assay: In vitro PDE assay; format: biochemical
Sequence of PDE7B (Homo sapiens, UniProt Q9NP56) (Q9NP56 whole entry): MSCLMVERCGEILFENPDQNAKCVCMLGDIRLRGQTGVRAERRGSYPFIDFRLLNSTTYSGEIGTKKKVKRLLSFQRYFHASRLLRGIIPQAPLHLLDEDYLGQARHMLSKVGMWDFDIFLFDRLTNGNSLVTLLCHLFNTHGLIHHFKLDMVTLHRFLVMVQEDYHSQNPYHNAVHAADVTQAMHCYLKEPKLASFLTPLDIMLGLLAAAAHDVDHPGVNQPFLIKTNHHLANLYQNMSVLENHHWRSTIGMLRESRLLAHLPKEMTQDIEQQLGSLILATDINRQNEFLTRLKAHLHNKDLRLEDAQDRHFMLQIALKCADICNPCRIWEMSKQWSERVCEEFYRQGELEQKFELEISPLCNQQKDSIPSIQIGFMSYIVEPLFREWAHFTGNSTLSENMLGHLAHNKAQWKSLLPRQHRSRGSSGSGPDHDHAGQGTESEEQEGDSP

rat PDE2A = rat PDE2A (Rattus norvegicus, UniProt Q01062); assay: In vitro PDE assay; format: biochemical
Summary of the method: as §1

[4] = system: IL-2 production by PMA-PHA stimulated Jurkat T cells; assay: IL-2 assay; format: cell-based; details: 20μM
human PDE3B = human PDE3B (Homo sapiens, UniProt Q13370); assay: In vitro PDE assay; format: biochemical
Sequence of human PDE3B (Q13370 whole entry): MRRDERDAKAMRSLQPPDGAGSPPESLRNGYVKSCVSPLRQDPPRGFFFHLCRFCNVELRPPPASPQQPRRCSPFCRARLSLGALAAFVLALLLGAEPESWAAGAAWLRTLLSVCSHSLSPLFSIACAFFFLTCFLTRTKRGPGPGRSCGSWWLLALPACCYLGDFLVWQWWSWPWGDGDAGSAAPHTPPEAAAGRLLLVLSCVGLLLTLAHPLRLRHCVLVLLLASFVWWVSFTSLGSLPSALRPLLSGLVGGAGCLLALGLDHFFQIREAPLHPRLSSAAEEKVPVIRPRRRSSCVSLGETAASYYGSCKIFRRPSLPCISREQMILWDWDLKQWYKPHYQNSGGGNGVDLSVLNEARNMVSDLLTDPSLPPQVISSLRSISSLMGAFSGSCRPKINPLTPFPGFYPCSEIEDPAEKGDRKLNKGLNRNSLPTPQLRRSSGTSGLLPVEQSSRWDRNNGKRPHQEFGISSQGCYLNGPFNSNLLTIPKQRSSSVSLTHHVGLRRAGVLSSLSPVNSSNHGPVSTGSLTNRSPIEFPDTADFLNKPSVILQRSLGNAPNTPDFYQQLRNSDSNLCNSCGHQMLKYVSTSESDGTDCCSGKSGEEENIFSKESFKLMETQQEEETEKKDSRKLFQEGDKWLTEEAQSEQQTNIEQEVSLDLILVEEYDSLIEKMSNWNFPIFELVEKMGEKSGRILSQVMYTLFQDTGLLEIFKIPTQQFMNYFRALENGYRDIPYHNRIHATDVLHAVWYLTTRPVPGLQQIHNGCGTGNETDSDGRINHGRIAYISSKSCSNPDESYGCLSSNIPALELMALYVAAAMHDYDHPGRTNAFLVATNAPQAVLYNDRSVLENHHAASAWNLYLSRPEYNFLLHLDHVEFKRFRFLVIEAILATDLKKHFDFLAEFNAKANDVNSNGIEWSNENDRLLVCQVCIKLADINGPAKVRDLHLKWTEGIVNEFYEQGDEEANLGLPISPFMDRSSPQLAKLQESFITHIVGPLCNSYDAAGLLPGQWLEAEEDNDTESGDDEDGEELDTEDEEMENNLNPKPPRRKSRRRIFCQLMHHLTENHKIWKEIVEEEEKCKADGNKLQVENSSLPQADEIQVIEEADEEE
Summary of the method: as §1

murine PDE4B3 = murine PDE4B3 (Mus musculus, UniProt Q8VBU5); assay: Yeast-based HTS; format: cell-based; details: duplicate plates, OD600 after 48 h
Summary of the method: (§2)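 S. pombe gpa2Δ strains carrying the PKA-repressed fbp1-ura4+ reporter, with the PDE replacing endogenous Cgs2, grown in 5FOA medium. Compounds from 5 mg/mL stocks were pinned in. OD600 read after 48 h at 30°C. Run on duplicate plates; composite Z = replicate Z-score vector scaled by cosine correlation with the diagonal. Controls: 0.2% DMSO (negative), 5 mM cAMP (positive).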

human PDE7A1 = human PDE7A1 (Homo sapiens, UniProt Q13946); assay: Yeast-based HTS; format: cell-based; details: duplicate plates, OD600 after 48 h
Sequence of human PDE7A1 (Q13946 whole entry): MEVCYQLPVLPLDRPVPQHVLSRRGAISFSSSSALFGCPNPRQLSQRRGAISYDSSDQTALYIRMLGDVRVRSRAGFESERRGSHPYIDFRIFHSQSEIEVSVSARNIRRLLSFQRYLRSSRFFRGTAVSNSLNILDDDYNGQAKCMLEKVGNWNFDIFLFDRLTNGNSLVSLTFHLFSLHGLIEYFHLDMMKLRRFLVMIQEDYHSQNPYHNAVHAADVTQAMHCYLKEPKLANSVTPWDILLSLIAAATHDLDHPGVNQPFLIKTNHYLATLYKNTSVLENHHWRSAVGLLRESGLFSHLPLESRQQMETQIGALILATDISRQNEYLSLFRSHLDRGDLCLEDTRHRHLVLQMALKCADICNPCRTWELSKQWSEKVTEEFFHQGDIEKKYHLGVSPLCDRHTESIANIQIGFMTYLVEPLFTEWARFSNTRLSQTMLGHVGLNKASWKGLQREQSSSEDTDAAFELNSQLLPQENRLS
Summary of the method: as §2

[5] = system: TNFα production by LPS-stimulated macrophage (U937 cells); assay: TNFα assay; format: cell-based; details: 20μM
human PDE11A4 = human PDE11A4 (Homo sapiens, UniProt Q9HCR9); assay: In vitro PDE assay; format: biochemical
Summary of the method: as §1

human PDE8A = human PDE8A (Homo sapiens, UniProt O60658); assay: In vitro PDE assay; format: biochemical
Sequence of human PDE8A (O60658 whole entry): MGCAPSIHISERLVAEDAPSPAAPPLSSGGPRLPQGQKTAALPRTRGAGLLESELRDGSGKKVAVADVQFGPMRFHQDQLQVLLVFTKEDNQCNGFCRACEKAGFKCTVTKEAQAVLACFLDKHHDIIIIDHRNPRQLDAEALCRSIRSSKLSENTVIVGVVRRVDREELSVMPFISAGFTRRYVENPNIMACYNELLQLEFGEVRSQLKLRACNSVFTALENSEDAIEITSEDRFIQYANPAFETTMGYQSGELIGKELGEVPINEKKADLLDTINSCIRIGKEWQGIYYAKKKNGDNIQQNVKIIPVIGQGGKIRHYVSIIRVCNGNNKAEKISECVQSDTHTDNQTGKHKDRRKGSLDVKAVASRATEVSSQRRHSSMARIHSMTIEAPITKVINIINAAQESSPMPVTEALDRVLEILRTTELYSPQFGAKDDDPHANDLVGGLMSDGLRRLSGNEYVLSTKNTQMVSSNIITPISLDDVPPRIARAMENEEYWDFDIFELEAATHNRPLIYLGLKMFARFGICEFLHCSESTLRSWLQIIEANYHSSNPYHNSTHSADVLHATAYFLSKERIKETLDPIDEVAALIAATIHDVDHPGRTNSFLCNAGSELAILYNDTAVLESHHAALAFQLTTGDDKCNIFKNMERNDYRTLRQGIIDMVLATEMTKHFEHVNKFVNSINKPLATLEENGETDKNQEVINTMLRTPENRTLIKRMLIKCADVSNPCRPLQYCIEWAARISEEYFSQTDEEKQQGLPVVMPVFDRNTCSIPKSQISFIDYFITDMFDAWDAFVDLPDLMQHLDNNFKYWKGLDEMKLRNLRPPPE
Summary of the method: as §1

human PDE9A2 = human PDE9A2 (Homo sapiens, UniProt O76083); assay: In vitro PDE assay; format: biochemical
Summary of the method: as §1

PDE8A = details: not a hit; cited from earlier work
[6] = system: yeast strains that express human PDE4A1, PDE4B2, PDE4D3, PDE7A1 or PDE7B1; assay: 5FOA growth assay, dose response; format: cell-based; details: dose response 0.05 μM to 50 μM
Human PDE4D2 = Human PDE4D2 (Homo sapiens, UniProt Q08499); assay: In vitro PDE assay; format: biochemical
Sequence of Human PDE4D2 (Q08499 388-713): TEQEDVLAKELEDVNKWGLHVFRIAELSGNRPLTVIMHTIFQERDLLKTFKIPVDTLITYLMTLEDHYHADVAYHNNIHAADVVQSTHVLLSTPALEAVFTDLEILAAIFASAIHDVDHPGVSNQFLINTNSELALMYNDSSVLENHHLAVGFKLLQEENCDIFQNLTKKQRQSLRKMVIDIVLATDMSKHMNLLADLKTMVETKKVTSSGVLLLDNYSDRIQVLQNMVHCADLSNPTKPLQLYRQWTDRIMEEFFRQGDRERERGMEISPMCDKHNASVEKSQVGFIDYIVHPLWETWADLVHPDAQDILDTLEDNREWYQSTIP
Summary of the method: (§3)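 Radiolabelled cAMP hydrolysis with cAMP substrate at 40nM. Reactions stopped in linear phase with 0.2 M ZnSO4, hydrolysis limited to ~50% conversion. 5′-AMP precipitated with 0.25 N Ba(OH)2 and pelleted by centrifugation for 15 min. Supernatant radioactivity counted by scintillation.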

human PDE7A = human PDE7A (Homo sapiens, UniProt Q13946); assay: In vitro PDE assay; format: biochemical
Sequence of human PDE7A (Q13946 whole entry): as the sequence (Q13946 whole entry) above
Summary of the method: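 Human PDE7 enzymes (PDE7A recombinant) assayed with 10nM cAMP substrate. Stopped during linear phase with 0.2 M ZnSO4, conversion kept near 50%. Product 5′-AMP removed by 0.25 N Ba(OH)2 precipitation and 15 min centrifugation. Remaining supernatant radioactivity read in scintillation fluid.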

murine PDE4A1 = murine PDE4A1 (Mus musculus, UniProt O89084); assay: Yeast-based HTS; format: cell-based; details: duplicate plates, OD600 after 48 h
Sequence of murine PDE4A1 (O89084 1-610 isoform O89084-2): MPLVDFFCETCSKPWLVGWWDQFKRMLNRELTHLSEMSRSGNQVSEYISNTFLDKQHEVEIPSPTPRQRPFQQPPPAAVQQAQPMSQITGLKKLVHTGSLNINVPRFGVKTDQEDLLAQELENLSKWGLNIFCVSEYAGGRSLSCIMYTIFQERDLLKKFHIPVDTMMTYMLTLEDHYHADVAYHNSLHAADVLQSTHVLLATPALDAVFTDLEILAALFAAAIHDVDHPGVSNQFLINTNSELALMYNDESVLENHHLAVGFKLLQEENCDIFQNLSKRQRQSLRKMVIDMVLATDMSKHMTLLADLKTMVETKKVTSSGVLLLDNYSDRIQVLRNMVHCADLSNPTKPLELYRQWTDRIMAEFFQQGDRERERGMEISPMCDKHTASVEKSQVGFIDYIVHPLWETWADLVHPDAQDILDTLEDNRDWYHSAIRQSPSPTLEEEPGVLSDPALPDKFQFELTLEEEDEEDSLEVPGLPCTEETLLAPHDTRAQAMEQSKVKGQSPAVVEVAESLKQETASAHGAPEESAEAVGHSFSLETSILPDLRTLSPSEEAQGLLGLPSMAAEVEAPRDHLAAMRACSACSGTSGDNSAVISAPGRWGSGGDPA
Summary of the method: as §2

Human PDE4A10 = Human PDE4A10 (Homo sapiens, UniProt P27815); assay: In vitro PDE assay; format: biochemical
Summary of the method: as §3

rat PDE4A5 = rat PDE4A5 (Rattus norvegicus, UniProt P54748); assay: Yeast-based HTS; format: cell-based; details: duplicate plates, OD600 after 48 h
Summary of the method: as §2

PDE11A = details: very weak hit; cited from earlier work
[7] = system: PDE4 and PDE7 relative to PDE2A and PDE11A; assay: Selectivity from in vitro PDE assays; format: biochemical
human PDE1C = human PDE1C (Homo sapiens, UniProt Q14123); assay: In vitro PDE assay; format: biochemical
Sequence of human PDE1C (Q14123 whole entry): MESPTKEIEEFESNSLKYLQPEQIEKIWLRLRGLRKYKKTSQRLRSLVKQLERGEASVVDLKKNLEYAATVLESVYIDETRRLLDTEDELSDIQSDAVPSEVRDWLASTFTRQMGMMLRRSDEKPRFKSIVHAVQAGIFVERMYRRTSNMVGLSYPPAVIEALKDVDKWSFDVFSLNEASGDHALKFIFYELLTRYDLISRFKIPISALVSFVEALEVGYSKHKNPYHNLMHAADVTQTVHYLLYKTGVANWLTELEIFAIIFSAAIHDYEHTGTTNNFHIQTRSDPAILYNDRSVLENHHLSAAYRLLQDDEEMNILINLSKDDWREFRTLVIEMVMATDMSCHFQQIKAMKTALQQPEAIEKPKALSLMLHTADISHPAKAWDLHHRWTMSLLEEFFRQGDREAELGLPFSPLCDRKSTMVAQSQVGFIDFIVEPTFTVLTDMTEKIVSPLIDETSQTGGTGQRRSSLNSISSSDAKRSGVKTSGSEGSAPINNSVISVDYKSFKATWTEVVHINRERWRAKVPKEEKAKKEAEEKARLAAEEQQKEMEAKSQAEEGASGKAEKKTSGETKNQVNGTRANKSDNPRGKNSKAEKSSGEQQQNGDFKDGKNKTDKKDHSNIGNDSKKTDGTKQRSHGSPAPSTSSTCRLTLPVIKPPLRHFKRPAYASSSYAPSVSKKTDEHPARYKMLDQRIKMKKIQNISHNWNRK
Summary of the method: as §1

CLL cells = assay: CLL apoptosis assay; format: cell-based, human; details: 20μM, 48 h, median and standard deviation of three assays
Summary of the method: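 PBMC from heparinized blood of CLL patients, isolated on Histopaque 1077 and washed. Plated at 1 million cells/well in RPMI 1640 with 10% FBS, 20 mM L-glutamine and penicillin/streptomycin. Exposed to 20μM test compound or vehicle for 48 h at 37°C, 5% CO2. Harvested, stained 10 min at 37°C with Hoechst 33342 (0.25 μg/mL final), then analysed by flow cytometry.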

PDE7B [8] = details: cited from earlier work
PDE7A = details: cited from earlier work

Sequence of Human PDE4B2 (Q07343 324-659): as the sequence (Q07343 324-659 T579A) above, with A256T counted along it

CCOC(=O)c1cc2c(=O)n3ccccc3nc2n(C2CCCCC2)/c1=N\C(C)=O [BC54, ethyl (2Z)-2-(acetylimino)-1-cyclohexyl-5-oxo-1,5-dihydro-2H-dipyrido[1,2-a:2′,3′-d] pyrimidine-3-carboxylate]
IC50 (Human PDE4B2): 50 to 110 nM
reduction of stationary phase viability [1]: approximately ten-fold
IC50 (human PDE5A1): > 10000 nM
IC50 [2]: 124 ± 8.8 nM
IC50 (human PDE10A1): > 10000 nM
IC50 (PDE7B [3]): 140 nM
IC50 (rat PDE2A): ~3000 nM
IL-2 production [4]: significantly reduces
IC50 (human PDE3B): > 10000 nM
Composite Z score (murine PDE4B3): > 40
Composite Z score (human PDE7A1): > 40
TNFα production [5]: significantly reduces
IC50 (human PDE11A4): ~3000 nM
IC50 (human PDE8A): > 10000 nM
IC50 (human PDE9A2): > 10000 nM
Composite Z score (PDE8A): −2.35
potency in 5FOA growth assay [6]: significant potency at sub-micromolar concentrations
IC50 (Human PDE4D2): 50 to 110 nM
IC50 (human PDE7A): 140 nM
Composite Z score (murine PDE4A1): > 40
IC50 (Human PDE4A10): 50 to 110 nM
Composite Z score (rat PDE4A5): > 40
Composite Z score (PDE11A): 7.74
selectivity for PDE4 and PDE7 relative to PDE2A and PDE11A [7]: greater than 20 fold
IC50 (human PDE1C): > 10000 nM
CLL apoptosis (CLL cells; Patient 1): 87.3±0.76
CLL apoptosis (CLL cells; Patient 2): 58.8±3.12
CLL apoptosis (CLL cells; Patient 3): 39.8±1.79

Cc1ccc([N+](=O)[O-])cc1S(=O)(=O)N(C)C [BRL50481, 3-(N,N-dimethylsulfonamido)-4-methyl-nitrobenzene]
IC50 (PDE7B [8]): 12100 nM
IC50 (PDE7A): 150 nM
CLL apoptosis (CLL cells; Patient 1): 52.5±0.78
CLL apoptosis (CLL cells; Patient 2): 26.3±1.02
CLL apoptosis (CLL cells; Patient 3): 5.1±0.72

COc1ccc(C2CNC(=O)C2)cc1OC1CCCC1 (stereo not drawn) [rolipram]
CLL apoptosis (CLL cells; Patient 1): 76.7±0.76
CLL apoptosis (CLL cells; Patient 2): 35.6±0.7
CLL apoptosis (CLL cells; Patient 3): 20.3±2.18
